Screening results as filed in PubChem BioAssay.
MrgX1 antag: antagonists of human MrgX1 receptor, primary screen, HEK293 cells, Fluo-4 calcium flux. Mas-related G-protein coupled receptor member X1 (Homo sapiens), Q96LB2. BAM8-22 antagonism; active compounds read low. B-score at 10 µM. 310,000 compounds, 1.3% hits. AID 588676, 2011;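 active means calcium-response B-score plate-corrected more than 3 library SD below zero, starting fluorescence within 5 deviations, no agonist response on first addition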;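 further: peak minus trough fluorescence over baseline after final BAM8-22 challenge near maximal dose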
Target sequence (Q96LB2 whole entry, looked up): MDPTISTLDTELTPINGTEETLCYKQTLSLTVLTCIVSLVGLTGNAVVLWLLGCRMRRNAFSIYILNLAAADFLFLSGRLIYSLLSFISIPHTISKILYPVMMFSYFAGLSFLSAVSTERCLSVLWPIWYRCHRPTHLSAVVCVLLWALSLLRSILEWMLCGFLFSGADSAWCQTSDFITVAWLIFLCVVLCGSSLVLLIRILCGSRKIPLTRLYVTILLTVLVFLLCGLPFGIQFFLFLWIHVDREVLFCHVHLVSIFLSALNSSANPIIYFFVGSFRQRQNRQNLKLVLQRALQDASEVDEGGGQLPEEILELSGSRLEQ
MrgX1 ag: agonists of human MrgX1 receptor, primary screen, HEK293 cells, Fluo-4 calcium flux; Mas-related G-protein coupled receptor member X1 (Homo sapiens), Q96LB2; Fluo-4 calcium fluorescence, agonist mode; active compounds read high; B-score at 10 µM; 310,000 compounds, 0.44% hits; AID 588627, 2011;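 active means calcium response B-score plate-corrected fluorescence ratio at least 3 library SD, with starting fluorescence B-score inside 5 SD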
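Test system: HEK293 cells stably expressing human MrgX1 receptor; amount: 15,000 cells per well; doses: compound delivered in addition one of three; times: overnight plating before 1 h dye loading; detection: Fluo-4 NW calcium-flux fluorescence, kinetic read; read-out basis: B-scored fluorescence response ratio; controls: positive and negative controls per plate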
RGS4 act: RGS4 potentiators or activators, primary screen, cell-based, HEK293 M3R inducible RGS4, calcium flux | carbachol calcium flux Fluo4; active compounds read low | B-score at 10 µM | 310,000 compounds, 0.92% hits;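 active means B-score of the integrated calcium signal more than 4 SD below the library mean, with starting fluorescence not abnormally high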;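 further: negative B-score means reduced calcium response which marks RGS4 activation or potentiation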
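Material: Inducible-RGS4 HEK293 cells carrying M3 receptor; also added: carbachol at ECmax as muscarinic agonist stimulus; incubation: compound preincubation 20 min at room temperature before agonist; signal: Fluo4-AM (2 µM) calcium-flux fluorescence, kinetic read; measure: integrated calcium ratio converted to B score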
RGS4 block: RGS4 inhibitors, primary screen, cell-based, HEK293 M3R inducible RGS4, calcium flux. Regulator of G-protein signaling 4 (Homo sapiens), P49798. Fluo-4 calcium flux; active compounds read high; triggered by carbachol at its EC20. B-score at 10 µM. 310,000 compounds, 0.45% hits. AID 463165, 2010;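 active means B-score, a plate-corrected calcium signal, over three deviations above library mean, with baseline fluorescence within five deviations of library mean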;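 further: RGS4 expression induced by doxycycline in cells with stable M3 receptor; B-score is computed from the integrated fluorescence ratio over baseline after carbachol; higher B-score means a larger calcium signal and so more RGS4 inhibition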
Target sequence (P49798 whole entry, looked up): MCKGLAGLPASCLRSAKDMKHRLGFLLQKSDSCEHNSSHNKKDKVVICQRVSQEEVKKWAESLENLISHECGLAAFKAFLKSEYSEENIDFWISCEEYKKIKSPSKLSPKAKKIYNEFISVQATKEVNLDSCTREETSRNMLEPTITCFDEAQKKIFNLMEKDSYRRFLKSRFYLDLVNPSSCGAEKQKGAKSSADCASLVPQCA
MrgX1 PAM: positive allosteric modulators of MrgX1, primary screen, HEK293 cells, Fluo-4 calcium flux; Mas-related G-protein coupled receptor member X1 (Homo sapiens), Q96LB2; B-score at 10 µM; 310,000 compounds, 0.63% hits; FDSS; active compounds read high;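 active means plate-corrected calcium response at least 3 library SD above typical, normal starting fluorescence, not activating the receptor alone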;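 further: compound read alongside a low EC10 to EC30 dose of BAM8-22 agonist; peak minus trough fluorescence over baseline measured at the second addition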
MrgX1 allo conf: MrgX1 positive allosteric modulators, duplicate retest, confirmation, HEK293 cells, Fluo-4 calcium flux. shares compounds with MrgX1 PAM. Fluo-4 calcium fluorescence, FDSS. activation (ratio percentage), % at 10 µM. 1,200 compounds, 13% hits;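 active means ratio at least 3 SD above the weak peptide control, stable starting fluorescence, no direct agonism earlier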;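 further: compound followed by low BAM8-22 agonist challenge near EC20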
HEK293 Ca flux: nonspecific calcium signal in parental HEK293, confirmation, counter-screen for MrgX1 antagonist project, parental HEK293 cells, Fluo-4 calcium flux. 4,000 compounds, 2% hits. fluorescence ratio F(max-min)/F0 at 10 µM. Fluo-4 calcium fluorescence, FDSS. shares compounds with MrgX1 antag. AID 624111, 2012;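 active means duplicate-averaged calcium fluorescence ratio at least three times the standard deviation of buffer wells, a nonspecific response in parental cells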
HEK293 Ca counter: calcium response in parental HEK293 cells, primary screen, counter-screen for MrgX1 allosteric activator project, cell-based, Fluo-4 calcium flux, duplicate. shares compounds with MrgX1 antag. Fluo-4 fluorescence ratio; active compounds read high. fluorescence ratio F(max-min)/F0 at 10 µM. 4,000 compounds, 0.4% hits. AID 624114, 2012;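 active means calcium fluorescence ratio, averaged over duplicates, at least 3 SD of the buffer-well ratio, meaning a nonspecific response in receptor-free cells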;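 further: untransfected parental HEK293 lacking MrgX1 used as counterscreen for MrgX1 allosteric activators; fluorescence change taken during the second addition on a kinetic imager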
HEK293 Ca cntr2: calcium response in parental HEK293 cells, primary screen, counter-screen for MrgX1 agonist project, cell-based, Fluo-4 calcium flux, duplicate, agonist mode | 4,000 compounds, 8.7% hits | shares compounds with MrgX1 antag | AID 624115, 2012 | Fluo-4 calcium fluorescence (FDSS); active compounds read high | fluorescence ratio F(max-min)/F0 at 10 µM;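 active means calcium fluorescence ratio at least three times the spread of buffer wells, meaning a non-specific response in parental cells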
An asterisk follows results filed as active; i = inactive; / = not tested or not shown; ! = a repeat was not active. The list is not random: actives were taken first. Their share in the collection is about 3.5%.

SMILES	MrgX1 antag	MrgX1 ag	RGS4 act	RGS4 block	MrgX1 PAM	MrgX1 allo conf	HEK293 Ca flux	HEK293 Ca counter	HEK293 Ca cntr2
C=CCOc1c(CCC)cc(CCC)cc1C(N)=O	i	i	i	i	24*	i	i	i	i
C[C@]12C(=O)N(c3ccc(Br)cc3)C(=O)N1[C@@H]1c3ccccc3OC[C@@H]1[C@H]2c1ccccc1	i	i	i	i	i	/	/	/	/
COc1ccccc1CNC(=O)CC12CC3CC(CC(Br)(C3)C1)C2	i	i	i	i	i	/	/	/	/
CC(C)[C@@H](COc1ccccc1)N1CCN(Cc2ccccc2)CCC1=O	i	i	i	i	14*	i	i	i	i
COc1ccc(C(=O)CCN2CCN(c3ccccc3F)CC2)cc1	i	i	i	i	20*	i	i	i	i
COc1ccc(C(O)c2nccc3cc(OC)c(OC)cc23)cc1OC (stereo not drawn)	i	i	i	i	9.5*	i	i	i	i
COc1cccc(C(=O)/C=C/Nc2ccc(S(=O)(=O)Nc3cc(OC)nc(OC)n3)cc2)c1	i	i	i	i	20*	i	i	i	i
S=c1[nH]cnc2sc(Nc3ccccc3)nc12	i	i	i	i	i	/	/	/	/
N#CCCN(Cc1ccccc1)C(=O)Nc1ccccc1	i	i	i	i	i	/	/	/	/
COc1ccc(Br)cc1S(=O)(=O)Nc1cccc(C)n1	i	i	i	i	12*	i	i	i	i
CCC(=O)C1CCCN(C(=O)c2ccc(OC3CCN(C(=O)CCOC)CC3)cc2)C1 (stereo not drawn)	i	i	i	i	i	/	/	/	/
CN(C(=O)COC(=O)Cn1c(C(F)(F)F)nc2ccccc21)c1c(N)n(Cc2ccccc2)c(=O)[nH]c1=O	i	i	i	i	i	/	/	/	/
COc1cccc(OC)c1C(=O)Nc1cccc(-c2nc3ccccc3[nH]2)c1	i	i	i	i	7.1*	i	i	i	i
O=C(c1ccc(Cl)cc1)C1CCCN(Cc2cccn2-c2cccnc2)C1 (stereo not drawn)	i	i	i	i	7.5*	i	i	i	i
COc1cc(CNn2cn[nH]c2=S)cc(Br)c1OCc1ccccc1F	i	i	i	i	6.5*	i	i	i	i
CC1CCN(CC(=O)Nc2ccc(C(=O)N3CCCCC3)cc2)CC1	i	i	i	i	i	/	/	/	/
Cc1ccccc1CCNC(=O)Cn1ccc2cc(S(=O)(=O)N3CCCC3)ccc21	i	i	i	i	7.1*	i	i	i	i
CC(NC(=O)Nc1ccccc1O)(C(F)(F)F)C(F)(F)F	i	i	i	i	9.8*	i	i	i	i
Cc1ccc(CC(=O)Nc2ccccc2-c2ccccc2)cc1C	i	i	i	i	21*	i	i	i	i
COc1cc(NC(=O)C2CCCC2)c(OC)cc1Cl	i	i	i	i	6.6*	i	i	i	i
CC(=O)c1ccc(NC(=O)Nc2ccc3c(c2)nc(C)n3C)cc1	i	i	i	i	8.8*	i	i	i	i
Cc1ccc(Cn2ccnc2C(=O)Nc2ccccc2)cc1	i	i	i	i	9.7*	i	i	i	i
O=C(O)C1CCCN(S(=O)(=O)c2ccc(Br)s2)C1 (stereo not drawn)	i	i	i	i	6.6*	i	i	i	i
CCN(CC)CCC(=O)N1c2ccccc2Sc2ccc(Cl)cc21	i	i	i	i	i	/	/	/	/
CC(C)=CCc1c2c(c3occ(-c4ccc(O)cc4)c(=O)c3c1O)C=CC(C)(C)O2	i	i	i	i	i	/	/	/	/
SMILES	MrgX1 antag	MrgX1 ag	RGS4 act	RGS4 block	MrgX1 PAM	MrgX1 allo conf	HEK293 Ca flux	HEK293 Ca counter	HEK293 Ca cntr2
c1ccc(-c2noc(-c3cccc4ccccc34)n2)nc1	i	i	i	i	8.4*	i	0.53*	i	i
Oc1ccc(C2CNCCc3c2cc(O)c(O)c3Cl)cc1 (stereo not drawn)	i	i	i	i	6.7*!	i	i	i	i
CCOC(=O)c1[nH]c2ccc(OC)cc2c1NC(=O)C(C)N1CCSCC1 (stereo not drawn)	/	/	i	i	/	/	/	/	/
COc1ccc(CN(C)S(=O)(=O)c2nnc(NC(=O)c3ccccc3)s2)cc1OC	i	i	i	i	i	/	/	/	/
COc1ccc([C@@H]2CC(=O)c3c(O)cc(O)cc3O2)cc1O	i	i	/	/	i	/	/	/	/
O=C(O)COc1ccccc1C(Nc1cccnc1)c1cc(Cl)c2cccnc2c1O (stereo not drawn)	/	/	i	i	/	/	/	/	/
Cn1c(-c2ccccc2)cc2onc(-c3ccccc3)c2c1=O	i	i	/	/	12*	21%*	i	i	i
CC(=O)NCCn1c(SCC(=O)NCC2CCCO2)nc2ccccc2c1=O (stereo not drawn)	i	i	i	i	i	/	/	/	/
O=C(Nc1nnc(-c2ccccc2Cl)o1)c1ccc(S(=O)(=O)N2CCCCCC2)cc1	i	i	i	i	8.6*	i	i	i	i
CCC(=O)c1ccc(N2CCN(C(=O)c3cccs3)CC2)c(F)c1	i	i	i	i	i	/	/	/	/
O=C(NCc1ccccc1)c1ccc(NC(=O)C2CCCO2)cc1 (stereo not drawn)	i	i	i	i	i	/	/	/	/
